Measurements from ChEMBL document CHEMBL1129428 (J Med Chem, 1996).

Columns and labels:
Mus musculus [1] = test: Anticonvulsant activity after intraperitoneal injection into mice by using MES screen test after 0.5 hr; type: functional
Mus musculus [2] = test: Anticonvulsant activity after intraperitoneal injection into mice measured in a maximal electroshock scree (MES) screen; type: functional
Mus musculus [3] = test: Anticonvulsant activity after intraperitoneal injection into mice by using scPTZ screen after 0.5 hr; type: functional
Mus musculus [4] = test: Compound was tested for anticonvulsant activity after intraperitoneal injection into mice by using MES screen test after 1 hr; type: functional; conditions: ip
Outline: (§1)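 Quantitative intraperitoneal mouse testing in the MES, scPTZ or rotorod neurotoxicity screens at the peak time given for each compound (0.25–2 h). ED50 or TD50 reported in mg/kg with 95% CI and slope (SE).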

[5] = Compound was tested for toxicity after intraperitoneal injection into mice by using neurotoxicity screen test after 2 hr; type: organism-based; conditions: mouse, in vivo, ip; outline: as §1
Rattus norvegicus [6] = test: Compound was tested for anticonvulsant activity after Oral Administration into Rats by using MES screen test after 0.25h,dose 12.5 mg/kg; No activity was demonstarted; type: functional, organism-based; parameters: dose 12.5 mg/kg
Outline: (§2)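 Rats received the compound orally. […] Rats were tested in the MES screen at 0.25, 0.5, 1, 2 and 4 h. Each value is the number of rats protected out of 4. The test followed NINDS procedures.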

Rattus norvegicus [7] = test: Compound was tested for anticonvulsant activity after Oral Administration into Rats by using MES screen test after 4h,dose 12.5 mg/kg; number of rats out of four which were protected; type: functional; outline: as §2
Rattus norvegicus [8] = test: Anticonvulsant activity after oral administration into rats; type: functional; parameters: concentration or dose not given beside the values
Rattus norvegicus [9] = test: Compound was tested for anticonvulsant activity after Oral Administration into Rats by using MES screen test after 1h,dose 12.5 mg/kg; number of rats out of four which were protected; type: functional; outline: as §2
Rattus norvegicus [10] = test: Compound was tested for anticonvulsant activity after Oral Administration into rat by using MES screen test after 4 hr; type: functional
Outline: (§3)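 Rats dosed orally, typically at 50 mg/kg first, then mostly 12.5 mg/kg (some compounds at 30 mg/kg), and tested by maximal electroshock. Four rats per compound, scored at 0.25, 0.5, 1, 2 and 4 h as the number of rats protected out of 4.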

Mus musculus [11] = test: Compound was tested for anticonvulsant activity after intraperitoneal injection into mice by using scPTZ screen test after 1 hr; type: functional; conditions: ip; outline: as §1
Rattus norvegicus [12] = test: Compound was tested for anticonvulsant activity after Oral Administration into Rats by using MES screen test after 2h,dose 12.5 mg/kg; number of rats out of four which were protected; type: functional; outline: as §2
Rattus norvegicus [13] = test: Compound was tested for anticonvulsant activity after Oral Administration into Rats by using MES screen test after 4h,dose 30 mg/kg; number of rats out of four which were protected; type: functional; outline: as §2
Rattus norvegicus [14] = test: Compound was tested for anticonvulsant activity after Oral Administration into Rats by using MES screen test after 0.25h,dose 30 mg/kg; number of rats out of four which were protected; type: functional; outline: as §2
Rattus norvegicus [15] = test: Compound was tested for anticonvulsant activity after Oral Administration into Rats by using MES screen test after 2h,dose 30 mg/kg; number of rats out of four which were protected; type: functional; outline: as §2
Rattus norvegicus [16] = test: Compound was tested for anticonvulsant activity after Oral Administration into Rats by using MES screen test after 0.5h,dose 30 mg/kg; number of rats out of four which were protected; type: functional; outline: as §2
Rattus norvegicus [17] = test: Compound was tested for anticonvulsant activity after Oral Administration into Rats by using MES screen test after 1h,dose 30 mg/kg; number of rats out of four which were protected; type: functional; outline: as §2
Rattus norvegicus [18] = test: Compound was tested for anticonvulsant activity after Oral Administration into rat by using MES screen test after 2 hr; type: functional; outline: as §3
Mus musculus [19] = test: Anticonvulsant activity after intraperitoneal injection into mice by using scPTZ screen test after 4 hr; type: functional
Mus musculus [20] = test: Toxicity after intraperitoneal injection into mice by using toxicity screen test after 0.5 hr; type: organism-based; conditions: in vivo, ip
Outline: (§4)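 Mice injected intraperitoneally at 30, 100 and 300 mg/kg and examined 0.5 and 4 h afterwards. Each entry is the minimum dose giving activity (MES protection, scPTZ protection, or rotorod failure for neurotoxicity) in half or more of the mice. Activity is called absent if nothing occurs at 300 mg/kg.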

Mus musculus [21] = test: Compound was tested for toxicity after intraperitoneal injection into mice by using toxicity screen test after 4 hr; type: organism-based; conditions: in vivo, ip; outline: as §4
Rattus norvegicus [22] = test: Compound was tested for anticonvulsant activity after Oral Administration into Rats by using MES screen test after 0.5h,dose 12.5 mg/kg; No activity was demonstarted; type: functional, organism-based; parameters: dose 12.5 mg/kg; outline: as §2
Rattus norvegicus [23] = test: Compound was tested for anticonvulsant activity after Oral Administration into Rats by using MES screen test after 1h,dose 12.5 mg/kg; No activity was demonstarted; type: functional, organism-based; parameters: dose 12.5 mg/kg; outline: as §2
Rattus norvegicus [24] = test: Compound was tested for anticonvulsant activity after Oral Administration into Rats by using MES screen test after 2h,dose 12.5 mg/kg; No activity was demonstarted; type: functional, organism-based; parameters: dose 12.5 mg/kg; outline: as §2
Rattus norvegicus [25] = test: Compound was tested for anticonvulsant activity after Oral Administration into Rats by using MES screen test after 4h,dose 50 mg/kg; number of rats out of four which were protected; type: functional; outline: as §2
Rattus norvegicus [26] = test: Compound was tested for anticonvulsant activity after Oral Administration into Rats by using MES screen test after 2h,dose 50 mg/kg; number of rats out of four which were protected; type: functional; outline: as §2
Rattus norvegicus [27] = test: Compound was tested for anticonvulsant activity after Oral Administration into Rats by using MES screen test after 0.25h,dose 50 mg/kg; number of rats out of four which were protected; type: functional; outline: as §2
Rattus norvegicus [28] = test: Compound was tested for anticonvulsant activity after Oral Administration into Rats by using MES screen test after 0.5h,dose 50 mg/kg; number of rats out of four which were protected; type: functional; outline: as §2
Rattus norvegicus [29] = test: Compound was tested for anticonvulsant activity after Oral Administration into Rats by using MES screen test after 1h,dose 50 mg/kg; number of rats out of four which were protected; type: functional; outline: as §2
[30] = Compound was tested for toxicity after oral administration in rat by using neurotoxicity screen test after 0.25-24 hr; type: organism-based; conditions: in vivo
Outline: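 Rat neurotoxicity after oral dosing, observed at 0.25, 0.5, 1, 2, 4, 6, 8 and 24 h (8 h omitted for one compound).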

[31] = Protection index = TD50/ED50; type: ADME; conditions: read-out: PI
Rattus norvegicus [32] = test: Compound was tested for anticonvulsant activity after Oral Administration into Rats by using MES screen test after 4h,dose 12.5 mg/kg; No activity was demonstarted; type: functional, organism-based; parameters: dose 12.5 mg/kg; outline: as §2
[33] = Compound was tested for toxicity after intraperitoneal injection into mice by using neurotoxicity screen test after 1 hr; type: organism-based; conditions: mouse, in vivo, ip; outline: as §1
[34] = Protection index = TD50/ED50 (MES); conditions: mouse, in vivo; read-out: PI

NC(=O)N/N=C\c1ccc(Oc2cccc(F)c2F)cc1
Dose (Mus musculus [1]): 100 mg/kg
Dose (Mus musculus [2]): 100 mg/kg
Dose (Mus musculus [3]): 300 mg/kg
ED50 (Mus musculus [4]): 45.8 mg/kg
TD50 at 2 h [5]: 293 mg/kg
Activity (Rattus norvegicus [6]): No activity
Activity (Rattus norvegicus [7]): 4
Activity (Rattus norvegicus [8]): 3
Activity (Rattus norvegicus [9]): 4
ED50 (Rattus norvegicus [10]): 6.15 mg/kg
ED50 (Mus musculus [11]): > 350 mg/kg
Activity (Rattus norvegicus [12]): 4

C/C(=N/NC(N)=O)c1ccccc1Oc1ccc(F)cc1
Activity (Rattus norvegicus [13]): 2
Activity (Rattus norvegicus [14]): 1
Activity (Rattus norvegicus [15]): 3
Activity (Rattus norvegicus [16]): 1
Activity (Rattus norvegicus [17]): 3
ED50 (Rattus norvegicus [18]): 43.4 mg/kg

C/C(=N/NC(N)=O)c1ccc(Sc2ccc(F)cc2)cc1
Dose (Mus musculus [1]): 100 mg/kg
Dose (Mus musculus [2]): 30 mg/kg
Dose (Mus musculus [19]): 300 mg/kg
Dose (Mus musculus [20]): 300 mg/kg
Dose (Mus musculus [21]): 300 mg/kg
Activity (Rattus norvegicus [13]): 4
Activity (Rattus norvegicus [14]): 3
Activity (Rattus norvegicus [15]): 4
Activity (Rattus norvegicus [16]): 4
Activity (Rattus norvegicus [17]): 4
ED50 (Rattus norvegicus [18]): 9.11 mg/kg

Cc1cccc(C)c1Oc1ccc(/C=N/NC(N)=O)cc1
Dose (Mus musculus [1]): 30 mg/kg
Dose (Mus musculus [2]): 100 mg/kg
Dose (Mus musculus [3]): 30 mg/kg
Dose (Mus musculus [19]): 100 mg/kg
Dose (Mus musculus [20]): 300 mg/kg
Dose (Mus musculus [21]): 300 mg/kg
Activity (Rattus norvegicus [13]): 4
Activity (Rattus norvegicus [14]): 1
Activity (Rattus norvegicus [15]): 4
Activity (Rattus norvegicus [16]): 4
Activity (Rattus norvegicus [17]): 4

NC(=O)N/N=C\c1ccc(OC(=O)c2ccccc2)cc1
Dose (Mus musculus [2]): 300 mg/kg
Activity (Rattus norvegicus [6]): No activity
Activity (Rattus norvegicus [22]): No activity
Activity (Rattus norvegicus [23]): No activity
Activity (Rattus norvegicus [24]): No activity

Cc1ccc(Oc2ccc(/C=N/NC(N)=O)cc2)cc1
Dose (Mus musculus [1]): 30 mg/kg
Dose (Mus musculus [2]): 100 mg/kg
ED50 (Mus musculus [4]): 14.7 mg/kg
TD50 at 2 h [5]: 204 mg/kg
Activity (Rattus norvegicus [25]): 4
Activity (Rattus norvegicus [26]): 4
Activity (Rattus norvegicus [27]): 3
Activity (Rattus norvegicus [28]): 4
Activity (Rattus norvegicus [29]): 4
ED50 (Rattus norvegicus [18]): 3.43 mg/kg
TD50 [30]: > 500 mg/kg
selectivity ratio [31]: 2.3
ED50 (Mus musculus [11]): 88.6 mg/kg

C/C(=N/NC(N)=O)c1ccc(Sc2ccc(C)cc2)cc1
Dose (Mus musculus [1]): 100 mg/kg
Dose (Mus musculus [2]): 100 mg/kg
Dose (Mus musculus [3]): 100 mg/kg
Activity (Rattus norvegicus [6]): No activity
Activity (Rattus norvegicus [7]): 4
Activity (Rattus norvegicus [22]): No activity
Activity (Rattus norvegicus [23]): No activity
Activity (Rattus norvegicus [12]): 3

Cc1cc(C)cc(Oc2ccc(/C=N/NC(N)=O)cc2)c1
Dose (Mus musculus [1]): 30 mg/kg
Dose (Mus musculus [2]): 300 mg/kg
Dose (Mus musculus [3]): 300 mg/kg
Activity (Rattus norvegicus [6]): No activity
Activity (Rattus norvegicus [32]): No activity
Activity (Rattus norvegicus [8]): 4
Activity (Rattus norvegicus [9]): 3
Activity (Rattus norvegicus [12]): 2

C/C(=N/NC(N)=O)c1ccc(Oc2ccc(C)cc2)cc1
Dose (Mus musculus [1]): 30 mg/kg
Dose (Mus musculus [2]): 100 mg/kg
Dose (Mus musculus [3]): 30 mg/kg
ED50 (Mus musculus [4]): 5.62 mg/kg
TD50 at 1 h [33]: 57.9 mg/kg
Activity (Rattus norvegicus [6]): No activity
Activity (Rattus norvegicus [7]): 4
Activity (Rattus norvegicus [8]): 1
Activity (Rattus norvegicus [9]): 2
selectivity ratio [31]: 3.09
ED50 (Mus musculus [11]): 18.7 mg/kg
Activity (Rattus norvegicus [12]): 4
selectivity ratio [34]: 10.3
